Measurements gathered from unrelated publications.
Lines come from different studies, so protocols differ.
Oprk1: Kappa-type opioid receptor (Oprk1, Mus musculus, UniProt P33534)
MC4R: Melanocortin receptor 4 (MC4R, Homo sapiens, UniProt P32245)
BCHE: Cholinesterase (BCHE, Homo sapiens, UniProt P06276)

CC(C)[C@@H](CN1CCc2ccccc2C1)NC(=O)Cc1c[nH]c2ccccc12  inhibition (Oprk1; ligand displacement, radioligand; 10 µM): 89.1%
CCCC[C@H](NC(C)=O)C(=O)N[C@@H](C)C(=O)N[C@@H](Cc1c[nH]cn1)C(=O)N[C@@H](Cc1ccccc1)C(=O)N[C@@H](CCCNC(=N)N)C(=O)N[C@H](Cc1c[nH]c2ccccc12)C(=O)N[C@@H](CC(=O)O)C(=O)N[C@@H](CCCNC(=N)N)C(=O)N[C@@H](Cc1ccccc1)C(=O)N[C@@H](C(=O)N1CCC[C@@H]1C(N)=O)C(C)C  Emax (MC4R; cAMP, agonist; CHO-K1): 100%
COc1cc(/C=C/C(=O)O)ccc1OCc1cn(CC(=O)Nc2ccccc2C)nn1  inhibition (BCHE; enzyme activity, inhibitor, Ellman; 40 µM): 44.6%
Cc1c(CC(=O)N[C@@H](CN2CCc3ccccc3C2)C(C)C)cccc1[N+](=O)[O-]  inhibition (Oprk1; ligand displacement, radioligand; 10 µM): 95.1%
CC(C)CC(=O)OC[C@H]1O[C@@](C#N)(c2ccc3c(N)ncnn23)[C@H](O)[C@@H]1O  inhibition (MC4R; cell-free assay; 20 µM): 6%
COc1cc(/C=C/C(=O)O)ccc1OCc1cn(CC(=O)Nc2ccc(Cl)cc2)nn1  inhibition (BCHE; enzyme activity, inhibitor, Ellman; 40 µM): 22.2%
CN1CCC[C@H]1c1cccnc1  inhibition (Muscarinic acetylcholine receptor M5 (CHRM5, Homo sapiens, UniProt P08912); ligand displacement; 50 µM): -4.76%
COc1cc(/C=C/C(=O)O)ccc1OCc1cn(CC(=O)Nc2cccc(Cl)c2)nn1  inhibition (BCHE; enzyme activity, inhibitor, Ellman; 40 µM): 15.3%
CC(C)[C@@H](CN1CCc2ccccc2C1)NC(=O)c1cccc(-c2cccc(O)c2)c1  inhibition (Oprk1; ligand displacement, radioligand; 10 µM): 94.2%
[2H]c1c([2H])c([C@]2([2H])CCCN2C(=O)C(C)(C)Oc2ccc3cn[nH]c3c2)c([2H])c([2H])c1C([2H])([2H])[2H]  remaining binding (Peripheral plasma membrane protein CASK (CASK, Homo sapiens, UniProt O14936); binding, competition with immobilised ligand; 1 µM): 89%
